Laboratory results taken from ChEMBL document CHEMBL1141363, “Synthesis and evaluation of novel heterocyclic MMP inhibitors” (Bioorg Med Chem Lett, 2007).
pIC50: −log10 of the molar value.

Key:
Interstitial collagenase = biological target: T1, Interstitial collagenase (Homo sapiens, UniProt P03956); assay: Inhibition of MMP1
T1 sequence (P03956 whole entry): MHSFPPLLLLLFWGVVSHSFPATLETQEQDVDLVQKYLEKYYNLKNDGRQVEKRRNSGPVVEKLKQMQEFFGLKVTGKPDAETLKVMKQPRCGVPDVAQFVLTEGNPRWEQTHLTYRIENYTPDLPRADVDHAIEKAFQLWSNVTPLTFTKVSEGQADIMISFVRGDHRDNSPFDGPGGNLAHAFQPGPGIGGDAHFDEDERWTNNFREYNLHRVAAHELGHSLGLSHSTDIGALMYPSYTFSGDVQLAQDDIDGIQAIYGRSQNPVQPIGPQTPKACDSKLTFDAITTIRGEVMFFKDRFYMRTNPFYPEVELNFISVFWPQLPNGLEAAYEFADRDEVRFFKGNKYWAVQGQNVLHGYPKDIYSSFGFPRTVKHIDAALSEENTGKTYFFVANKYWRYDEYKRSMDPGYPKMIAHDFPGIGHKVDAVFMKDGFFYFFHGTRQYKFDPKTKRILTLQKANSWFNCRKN
Procedure, shortened: (§1)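 Catalytic domains used at final levels of 85 nM (MMP-1), 24 nM (MMP-2), 18 nM (MMP-9) and 84 nM (MMP-12). Each enzyme was premixed with compound (serial 1:2 dilutions, 150 to 1.2) for 30 min at 37 °C. Substrate was added in 50 mM Hepes with 5 mM CaCl2 and 0.05% w/w Brij-35, pH 7.5, then incubated 30 min. Fluorescence read at ex 328/em 393 nm over 45 min, every 50 s.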

[1] = biological target: Matrix metalloproteinase-9 (Homo sapiens, UniProt P14780); assay: Inhibition of MMP9; procedure, shortened: as §1
Sequence of Matrix metalloproteinase-9 (P14780 whole entry): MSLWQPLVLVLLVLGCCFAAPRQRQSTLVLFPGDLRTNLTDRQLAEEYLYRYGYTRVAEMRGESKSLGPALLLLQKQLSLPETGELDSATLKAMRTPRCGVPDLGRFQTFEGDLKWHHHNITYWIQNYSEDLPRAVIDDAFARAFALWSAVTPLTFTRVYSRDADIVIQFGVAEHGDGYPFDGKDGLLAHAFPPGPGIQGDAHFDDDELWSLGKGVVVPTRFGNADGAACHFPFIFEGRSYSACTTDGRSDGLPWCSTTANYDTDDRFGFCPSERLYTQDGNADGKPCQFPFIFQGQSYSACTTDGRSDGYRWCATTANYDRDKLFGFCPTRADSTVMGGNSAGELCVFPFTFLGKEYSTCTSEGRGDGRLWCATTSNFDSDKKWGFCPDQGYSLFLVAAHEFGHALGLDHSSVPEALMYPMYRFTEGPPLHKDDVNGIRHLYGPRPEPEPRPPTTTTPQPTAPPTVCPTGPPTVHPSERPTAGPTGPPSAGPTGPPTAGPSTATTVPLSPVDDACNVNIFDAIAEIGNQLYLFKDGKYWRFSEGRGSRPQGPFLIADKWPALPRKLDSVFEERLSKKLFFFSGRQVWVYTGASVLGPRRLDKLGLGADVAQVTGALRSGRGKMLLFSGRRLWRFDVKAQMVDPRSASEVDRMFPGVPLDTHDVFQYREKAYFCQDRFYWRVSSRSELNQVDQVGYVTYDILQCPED

[2] = biological target: Macrophage metalloelastase (Homo sapiens, UniProt P39900); assay: Inhibition of MMP12; procedure, shortened: as §1
Sequence of Macrophage metalloelastase (P39900 whole entry): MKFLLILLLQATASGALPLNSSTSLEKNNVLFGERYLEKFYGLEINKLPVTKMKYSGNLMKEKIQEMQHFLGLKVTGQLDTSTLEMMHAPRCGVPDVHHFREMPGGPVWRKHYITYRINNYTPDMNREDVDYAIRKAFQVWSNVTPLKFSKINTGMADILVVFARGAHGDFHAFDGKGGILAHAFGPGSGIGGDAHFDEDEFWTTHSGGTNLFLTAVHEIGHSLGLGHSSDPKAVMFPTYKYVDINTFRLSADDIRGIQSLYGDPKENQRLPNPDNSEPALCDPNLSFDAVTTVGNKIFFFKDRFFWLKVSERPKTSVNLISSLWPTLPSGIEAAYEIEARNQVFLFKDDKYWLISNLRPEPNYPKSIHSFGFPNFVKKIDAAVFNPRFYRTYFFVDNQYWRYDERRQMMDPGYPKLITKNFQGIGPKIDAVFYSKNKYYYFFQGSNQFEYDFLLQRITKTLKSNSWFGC

[3] = biological target: 72 kDa type IV collagenase (Homo sapiens, UniProt P08253); assay: Inhibition of MMP2; procedure, shortened: as §1
Sequence of 72 kDa type IV collagenase (P08253 whole entry): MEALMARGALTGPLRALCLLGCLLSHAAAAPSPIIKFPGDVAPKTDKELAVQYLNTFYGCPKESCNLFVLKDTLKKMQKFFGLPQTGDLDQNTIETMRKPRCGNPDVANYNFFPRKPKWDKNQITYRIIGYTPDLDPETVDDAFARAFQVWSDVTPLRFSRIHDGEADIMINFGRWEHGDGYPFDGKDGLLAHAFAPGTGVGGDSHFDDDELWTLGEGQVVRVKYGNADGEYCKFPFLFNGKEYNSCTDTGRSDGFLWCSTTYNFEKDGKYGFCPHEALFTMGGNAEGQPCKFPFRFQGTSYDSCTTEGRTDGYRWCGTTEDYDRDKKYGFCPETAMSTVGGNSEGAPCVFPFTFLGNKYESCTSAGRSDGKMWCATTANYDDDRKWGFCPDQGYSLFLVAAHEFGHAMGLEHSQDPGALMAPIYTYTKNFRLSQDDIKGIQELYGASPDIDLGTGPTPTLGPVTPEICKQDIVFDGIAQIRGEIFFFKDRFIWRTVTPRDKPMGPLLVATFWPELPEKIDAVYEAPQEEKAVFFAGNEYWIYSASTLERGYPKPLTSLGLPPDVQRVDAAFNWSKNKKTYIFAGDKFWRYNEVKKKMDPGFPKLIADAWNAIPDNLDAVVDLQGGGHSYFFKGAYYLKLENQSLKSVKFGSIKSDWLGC

Compound	pIC50 (Interstitial collagenase)	pIC50 [1]	pIC50 [2]	pIC50 [3]
C(=C\c1ccccc1)/Cn1cc(C2=NCCO2)nn1	< 3.82	< 3.82	4.21	3.83
CCCCCCOC(=O)c1cccc(S)n1	3.94	3.96	3.98	4.07
CCCCCCn1cc(C2=NCCO2)nn1	< 3.82	< 3.82	< 3.82	< 3.82
c1ccc(Cn2cc(C3=NCCO3)nn2)cc1	< 3.82	< 3.82	< 3.82	< 3.82
c1ccc(CCCn2cc(C3=NCCO3)nn2)cc1	< 3.82	< 3.82	< 3.82	< 3.82
O=C(OCc1ccc(F)cc1)c1cccc(S)n1	3.92	3.92	3.95	3.97
O=C(OCc1c(F)cccc1F)c1cccc(=S)[nH]1	4.04	4.00	3.90	4.18
O=C(OCc1cc(F)c(F)cc1F)c1cccc(=S)[nH]1	3.91	3.98	3.97	4.05
O=C(OCc1cccc(Oc2ccccc2)c1)c1cccc(S)n1	4.11	4.12	4.15	4.34
O=C(OCc1ccc(Oc2ccccc2)cc1)c1cccc(S)n1	3.94	3.96	3.96	4.03
O=C(OCc1ccc(Cl)cc1)c1cccc(S)n1	3.90	3.95	3.94	4.02
O=C(Oc1cccc2ccccc12)c1cccc(=S)[nH]1	< 3.82	< 3.82	< 3.82	4.01
O=C(Oc1ccc2ccccc2c1)c1cccc(S)n1	4.00	3.92	4.00	4.00
O=C(OCc1ccc(-c2ccccc2)cc1)c1cccc(=S)[nH]1	3.92	3.82	3.87	3.96
O=C(OCc1cccc(-c2ccccc2)c1)c1cccc(=S)[nH]1	4.12	4.30	4.28	4.38
c1ccc(CCn2nnc(Cc3cccnc3)n2)cc1	< 3.82	< 3.82	< 3.82	< 3.82
CCCCCOC(=O)c1cccc(=O)[nH]1	4.30	4.18	4.17	3.99
O=C(OC1CCC1)c1cccc(S)n1	3.87	3.86	< 3.82	< 3.82
O=C(OCCc1ccccc1)c1cccc(=S)[nH]1	3.92	3.97	3.93	3.92
O=C(OCCCc1ccccc1)c1cccc(=S)[nH]1	4.02	3.95	4.07	4.00
O=C(Oc1ccc2ccccc2c1)c1cccc(=O)[nH]1	4.12	3.99	4.01	3.90
O=C(OCc1ccc2c(c1)OCO2)c1cccc(=O)[nH]1	3.89	3.94	3.98	3.97
O=C(OCc1cccc(-c2ccccc2)c1)c1cccc(=O)[nH]1	4.38	< 3.82	4.00	4.48
O=C(OCc1cccc(Oc2ccccc2)c1)c1cccc(=O)[nH]1	4.17	< 3.82	3.93	< 3.82
O=C(Oc1cccs1)c1cccc(=O)[nH]1	4.25	4.15	4.19	4.14
Cc1cccc(COC(=O)c2cccc(S)n2)c1	< 3.82	5.15	4.15	5.15

Compound	pIC50 (Interstitial collagenase)	pIC50 [1]	pIC50 [2]	pIC50 [3]
Cc1ccc(COC(=O)c2cccc(=S)[nH]2)cc1	< 3.82	3.92	4.09	4.01
O=C(OCc1cccc(C(F)(F)F)c1)c1cccc(=S)[nH]1	3.87	3.90	3.87	3.96
COc1cccc(COC(=O)c2cccc(S)n2)c1	4.07	4.03	4.11	4.05
O=C(OCc1ccc(Br)cc1)c1cccc(=O)[nH]1	4.09	3.94	3.98	3.97
O=C(OCCCCOc1ccccc1)c1cccc(S)n1	3.86	4.08	4.11	4.20
O=C(OCc1cccc(F)c1)c1cccc(S)n1	3.92	3.97	3.82	3.91
O=C(OC/C=C/c1ccccc1)c1cccc(=O)[nH]1	4.07	4.14	4.15	4.05
O=C(Oc1ccco1)c1cccc(=O)[nH]1	4.34	4.05	4.12	3.95
O=C(OCc1ccc(C(F)(F)F)cc1)c1cccc(=S)[nH]1	< 3.82	3.85	4.03	3.90
O=C(Oc1ccsc1)c1cccc(=O)[nH]1	4.41	4.17	4.21	4.19
O=C(Oc1cccc2ccccc12)c1cccc(=O)[nH]1	3.94	3.96	3.95	3.96
COc1ccc(COC(=O)c2cccc(S)n2)cc1	3.97	4.02	4.02	4.04
O=C(OCc1ccccc1Br)c1cccc(S)n1	< 3.82	< 3.82	< 3.82	3.97
c1cncc(Cc2nnn[nH]2)c1	< 3.82	< 3.82	< 3.82	4.32
O=C(Oc1ccsc1)c1cccc(S)n1	3.97	4.05	4.03	4.11
c1ccc(Cn2nnc(Cc3cccnc3)n2)cc1	< 3.82	< 3.82	< 3.82	< 3.82
c1ccc(CCCn2nnc(Cc3cccnc3)n2)cc1	< 3.82	< 3.82	< 3.82	< 3.82
O=C(OCc1cc(F)ccc1F)c1cccc(S)n1	3.94	3.85	4.77	4.10
CCCCCCCn1cc(C2=NCCO2)nn1	< 3.82	< 3.82	< 3.82	< 3.82
c1ccc(CCn2cc(C3=NCCO3)nn2)cc1	< 3.82	< 3.82	< 3.82	< 3.82
O=C(OCc1ccccc1)c1cccc(S)n1	4.00	4.06	4.09	4.07
CC(C)OC(=O)c1cccc(S)n1	3.92	3.88	3.84	< 3.82
C(=C\c1ccccc1)/Cn1nnc(Cc2cccnc2)n1	< 3.82	< 3.82	< 3.82	< 3.82
O=C(OC1CCCCC1)c1cccc(S)n1	3.99	4.04	4.06	4.14
CC(C)OC(=O)c1cccc(=O)[nH]1	4.51	4.17	4.17	4.17
